Measured values gathered from unrelated publications.
Compare with care: the assays were run in different laboratories.
Target: Serine/threonine-protein kinase Sgk2 (SGK2, Homo sapiens, UniProt Q9HBY8)
One construct used (Q9HBY8 1-367): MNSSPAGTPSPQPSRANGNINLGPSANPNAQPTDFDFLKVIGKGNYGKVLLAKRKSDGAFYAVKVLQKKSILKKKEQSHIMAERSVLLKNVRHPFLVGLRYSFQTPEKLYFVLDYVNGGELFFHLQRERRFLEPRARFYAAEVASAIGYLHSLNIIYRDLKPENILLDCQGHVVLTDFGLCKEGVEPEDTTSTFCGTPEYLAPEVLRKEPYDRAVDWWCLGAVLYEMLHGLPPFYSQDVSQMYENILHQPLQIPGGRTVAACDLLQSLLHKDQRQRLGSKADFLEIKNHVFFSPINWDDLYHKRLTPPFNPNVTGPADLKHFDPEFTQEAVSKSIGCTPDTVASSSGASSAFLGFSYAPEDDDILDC

CC(C)(C)c1nc(-c2cccc(NS(=O)(=O)c3c(F)cccc3F)c2F)c(-c2ccnc(N)n2)s1
remaining activity (enzyme activity; inhibitor; radiometric; 1 µM): 101%

O=C(Nc1cnn(-c2csc(C(=O)NC3COC3)c2)c1)Nc1c(F)cccc1Cl
remaining activity (enzyme activity; inhibitor; 5 µM): 88.6%

O=C(NS(=O)(=O)c1ccc(NCC2CCOCC2)c([N+](=O)[O-])c1)c1ccc(N2CCN(Cc3ccc(C(F)(F)F)cc3-c3ccc(Cl)cc3)CC2)cc1Oc1cnc2[nH]ccc2c1
remaining binding (cell-free assay; competition with immobilised ligand; 1 µM): 100%

CNC(=O)c1cc(Oc2ccc(NC(=O)Nc3ccc(Cl)c(C(F)(F)F)c3)cc2)ccn1
inhibition (enzyme activity; inhibitor; 10 µM): -2%

CNC(=O)Nc1ccc2c(c1)CC[C@@]21OC(=O)N(CC(=O)N(Cc2ccc(F)cc2)[C@@H](C)C(F)(F)F)C1=O
remaining binding (cell-free assay; competition with immobilised ligand; 1 µM): 100%

Cc1ccc(Nc2nccc(N(C)c3ccc4c(C)n(C)nc4c3)n2)cc1S(N)(=O)=O
inhibition (enzyme activity; inhibitor; 0.3 µM): 5%

O=C1NC(=O)c2cc(Nc3ccc(F)cc3)c(Nc3ccc(F)cc3)cc21
remaining signal (cell-free assay; 0.5 µM): 99.7%

Nc1cnc(N2CCc3cc(S(=O)(=O)Nc4c(F)cc(Cl)cc4F)cc(N4CCCC4=O)c32)nc1
remaining binding (cell-free assay; competition with immobilised ligand; 1 µM): 76%

O=C(Nc1cnn(-c2csc(C(=O)NC3COC3)c2)c1)Nc1ccccc1Cl
remaining activity (enzyme activity; inhibitor; 5 µM): 101%

CNc1cccc2cc(C(=O)Nc3ccc(C(=O)O)cc3)c(=O)[nH]c12
inhibition (enzyme activity; inhibitor; 10 µM): -1.2%

CC(=O)c1c(NS(C)(=O)=O)c2cc(-c3ccc(Cl)cc3)c(-c3ccc(Cl)cc3Cl)nc2n(C)c1=O
remaining binding (cell-free assay; competition with immobilised ligand; 1 µM): 92%

N#CCCc1ccc2c(c1)-c1[nH]c3ccc([N+](=O)[O-])cc3c1CC(=O)N2
remaining signal (cell-free assay; 0.5 µM): 114%

CCN(CC)CCNC(=O)c1c(C)[nH]c(/C=C2\C(=O)Nc3ccc(F)cc32)c1C
inhibition (enzyme activity; inhibitor; 0.3 µM): 4%

CSc1cccnc1N1CCN(Cc2nc3ccccc3[nH]2)CC1
remaining binding (cell-free assay; competition with immobilised ligand; 1 µM): 81%

CCCOc1ccc(OC)c(F)c1C(=O)c1ccc(C(=O)N[C@@H]2CNC[C@H]2NC(=O)c2ccc3[nH]ncc3c2)cc1
remaining activity (enzyme activity; inhibitor; 50 nM): 72%

Cn1cnc(Br)c1C1=CN(c2ncnc3[nH]cnc23)CCS1
inhibition (enzyme activity; inhibitor; radiometric; 2 µM): 82.2%

Cc1cnc(NC2CCOCC2)nc1-n1cnc(C(=O)NC(CN)c2cc(F)cc(Cl)c2)c1 (stereo not shown)
remaining activity (enzyme activity; inhibitor; radiometric; 1 µM): 25%

Cc1ccc(NC(=O)c2ccc(C)c(C(F)(F)F)c2)cc1C#Cc1nn(C2CCC(O)CC2)c2ncnc(N)c12 (stereo not shown)
remaining signal (cell-free assay; 10 µM): 97%

CCc1ccccc1C(=O)Nc1n[nH]c2c(C)c(F)c(C3C(C#N)=C(C)N(C)C(C)=C3C#N)cc12
remaining binding (cell-free assay; competition with immobilised ligand; 1 µM): 100%

COc1cc2ncnc(Nc3ccc(Oc4ccccc4)cc3C)c2cc1OC
inhibition (enzyme activity; inhibitor; 1 µM): -4%

Nc1c(C(=O)NCc2ccc(C(=O)NCCCC3CCCCC3)cc2)cnn1-c1ccccc1
remaining binding (cell-free assay; competition with immobilised ligand; 0.1 µM): 72%

COc1cc(Cl)c(C(=O)N[C@@H](CN[C@H]2CC[C@@H](N)CC2)Cc2ccc(C#N)cc2)cc1-c1ccc(CN[C@H](C)c2ccc(C)cc2)o1
remaining activity (enzyme activity; inhibitor; 1 µM): 82%
